Test results: ChEMBL document CHEMBL4130351, “Novel pyrazolopyrimidines: Synthesis, in vitro cytotoxic activity and mechanistic investigation” (Eur J Med Chem, 2017)

How the values were obtained:
MCF7 = test: Cytotoxicity against human MCF7 cells assessed as reduction in cell viability after 72 hrs by MTT assay; format: functional, cell-based; settings: MCF7, 72 h
In short: (§1)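 MCF-7 and HepG2 cells in exponential growth were trypsinized and seeded at 1000–2000 cells/well, then incubated 24 h at 37 °C. Compound exposure was 72 h at 0.1, 10, 100 and 1000 μM. Cells took up 5% MTT for 2 h, and formazan was dissolved in acidified isopropanol for 30 min at room temperature. A570 was read, viability expressed as % of control, and IC50 obtained by curve fitting.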

HepG2 = test: Cytotoxicity against human HepG2 cells assessed as reduction in cell viability after 72 hrs by MTT assay; format: functional, cell-based; settings: HepG2, 72 h; in short: as §1

`Nc1ncnc2c1cnn2-c1ccc(S(N)(=O)=O)cc1` showed an IC50 (MCF7) of 40.7 µM and an IC50 (HepG2) of 95.5 µM.
In the case of `NS(=O)(=O)c1ccc(-n2ncc3c(=O)[nH]c(-c4ccc(Cl)cc4)nc32)cc1`, the IC50 (MCF7) is reported as 2.5 µM and the IC50 (HepG2) is reported as 23.9 µM.
Work on `COc1ccc(-c2nc3c(cnn3-c3ccc(S(N)(=O)=O)cc3)c(=O)[nH]2)cc1OC` yielded an IC50 (MCF7) of over 100 µM and an IC50 (HepG2) of over 100 µM.
`NS(=O)(=O)c1ccc(-n2ncc3c(=O)[nH]c(-c4ccc(Br)cc4)nc32)cc1` gave an IC50 (MCF7) of 14.5 µM and an IC50 (HepG2) of 42.6 µM.
Molecule `COc1cccc2c1C(=O)c1c(O)c3c(c(O)c1C2=O)C[C@@](O)(C(=O)CO)C[C@@H]3O[C@H]1C[C@H](N)[C@H](O)[C@H](C)O1` [DOXORUBICIN] has an IC50 (MCF7) of 1.02 µM and an IC50 (HepG2) of 0.9 µM.
In the case of `N#Cc1cnn(-c2ccc(S(N)(=O)=O)cc2)c1N`, the IC50 (MCF7) is reported as over 100 µM and the IC50 (HepG2) is reported as over 100 µM.
